The assay has as its target Beta-lactamase (Aeromonas veronii, UniProt O31272). Kind of assay: Inhibition of Aeromonas veronii metallo-beta-lactamase ImiS expressed in Escherichia coli BL21(DE3) using imipenem substrate pre-incubated for 30 mins by Lineweaver-Burk plot method. An outline of the steps:
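Purified enzyme; initial rates of imipenem hydrolysis followed by UV spectrophotometry (262 or 300 nm) in 50 mM Tris pH 7.0, 25 °C. Substrate 24–140 μM, inhibitor 0–10 μM. Rates in triplicate and averaged. Inhibition mode from Lineweaver–Burk plots. Ki from fits of initial velocity vs substrate concentration at each inhibitor level.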

Bounds are passed on as bounds.

Chain of Beta-lactamase (O31272 whole entry): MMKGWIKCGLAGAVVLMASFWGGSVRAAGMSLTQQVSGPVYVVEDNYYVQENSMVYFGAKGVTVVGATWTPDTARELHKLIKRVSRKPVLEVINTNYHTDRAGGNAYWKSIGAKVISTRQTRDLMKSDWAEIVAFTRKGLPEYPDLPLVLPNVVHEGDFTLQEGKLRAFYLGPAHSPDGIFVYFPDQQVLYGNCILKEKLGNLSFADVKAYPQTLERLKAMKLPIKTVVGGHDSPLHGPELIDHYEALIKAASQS

For `O=C(CSc1nnc(-c2ccccc2C(=O)O)[nH]1)Nc1ccccc1`, the Ki (read-out: Ki) was found to be 1.8 µM.

Regarding `O=C(CSc1nnc(-c2ccccc2C(=O)O)[nH]1)Nc1nc2ccccc2[nH]1`, the Ki (read-out: Ki) is 3.6 µM. In the case of `O=C(CSc1nnc(-c2ccccc2C(=O)O)[nH]1)Nc1nc2ccccc2s1`, the Ki (read-out: Ki) stood at 1.2 µM. As for `O=C(CSc1nnc(-c2ccccc2C(=O)O)[nH]1)Nc1ccc(Cl)cc1`, the Ki (read-out: Ki) was 1.4 µM. For the compound `O=C(CSc1nnc(-c2ccccc2C(=O)O)[nH]1)Nc1ccc([N+](=O)[O-])cc1`, for the setting “read-out: Ki”, the Ki amounted to 2.2 µM.

Turning to `O=C(CSc1nnc(-c2ccccc2C(=O)O)[nH]1)NCc1ccccc1`, the Ki entry is “Not Active”. Turning to `O=C(CSc1nnc(-c2ccccc2C(=O)O)[nH]1)Nc1ccccc1Cl`, for the setting “read-out: Ki”, the Ki was found to be 2.3 µM. Same read-out and setting: for `O=C(CSc1nnc(-c2ccccc2C(=O)O)[nH]1)Nc1cccc(Cl)c1` the value was 2.4 µM; for `O=C(CSc1nnc(-c2ccccc2C(=O)O)[nH]1)Nc1ccccc1[N+](=O)[O-]`, 2.7 µM.

On to `O=C(CSc1nnc(-c2ccccc2C(=O)O)[nH]1)Nc1cccc([N+](=O)[O-])c1`, for which the Ki (read-out: Ki) was determined as 1.9 µM. The same measure, in the same setting: the result for `O=C(O)CCc1nnc(SCC(=O)Nc2ccccc2)[nH]1` reads more than 5000 µM; that for `O=C(O)CCc1nnc(SCC(=O)Nc2nc3ccccc3[nH]2)[nH]1`, more than 2500 µM. Consider `O=C(O)CCc1nnc(SCC(=O)Nc2nc3ccccc3s2)[nH]1`, for which the Ki result is listed as “Not Active”. For `O=C(O)CCc1nnc(SCC(=O)Nc2ccc(Cl)cc2)[nH]1`, the Ki (read-out: Ki) was more than 5000 µM.

With `O=C(O)CCCc1nnc(SCC(=O)Nc2nc3ccccc3[nH]2)[nH]1`, the Ki result is listed as “Not Active”.

As usually defined, the Ki is a dissociation constant, usually derived from enzyme kinetics or from competition with a known ligand.

The values are drawn from ChEMBL document CHEMBL3576784, “Azolylthioacetamide: A Highly Promising Scaffold for the Development of Metallo-β-lactamase Inhibitors” (ACS Med Chem Lett, 2015).
